Assay results reported in ChEMBL document CHEMBL2203109, “3-Phenyl substituted 6,7-dimethoxyisoquinoline derivatives as FtsZ-targeting antibacterial agents” (Bioorg Med Chem, 2012).
In brackets after ≈: the same amount, converted by molar mass. Activity calls are given as the source filed them. No cut-off for these calls is given here.

What was measured:
[1] = system: Enterococcus faecalis; test: Antibacterial activity against log-phase vancomycin-resistant Enterococcus faecalis ATCC 51575 assessed as growth inhibition after 24 hrs by broth microdilution method; assay type: functional; details: ATCC 51575, 24 h
Outline: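 CLSI broth microdilution in brain–heart infusion broth; log-phase bacteria at 10^5 CFU/mL, two-fold serial dilutions 64 to 0.031 μg/mL; 24 h aerobic incubation at 37 °C; OD600 read-out; MIC taken as lowest concentration inhibiting growth ≥90%.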

[2] = system: Enterococcus faecalis; test: Antibacterial activity against log-phase vancomycin-sensitive Enterococcus faecalis ATCC 19433 assessed as growth inhibition after 24 hrs by broth microdilution method; assay type: functional; details: ATCC 19433, 24 h
Outline: (§1)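 CLSI broth microdilution. Log-phase bacteria at 10^5 CFU/mL with two-fold serial dilutions (64 to 0.031 μg/mL). S. aureus tested in cation-adjusted Mueller-Hinton broth; E. faecalis in brain–heart infusion broth. Aerobic incubation 24 h at 37 °C. OD600 read; MIC is the lowest concentration giving ≥90% growth inhibition.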

[3] = system: Staphylococcus aureus; test: Antibacterial activity against log-phase methicillin-resistant Staphylococcus aureus ATCC 33591 assessed as growth inhibition after 24 hrs by broth microdilution method; assay type: functional; details: ATCC 33591, 24 h
Outline: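 CLSI broth microdilution; 10^5 CFU/mL log-phase bacteria in cation-adjusted Mueller-Hinton broth with 2% NaCl, two-fold serial dilutions from 64 to 0.031 μg/mL; aerobic incubation 24 h at 37 °C; growth read as OD600; MIC = lowest concentration giving ≥90% growth inhibition.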

[4] = system: Staphylococcus aureus; test: Antibacterial activity against log-phase methicillin-sensitive Staphylococcus aureus 8325-4 assessed as growth inhibition after 24 hrs by broth microdilution method; assay type: functional; details: 8325-4, 24 h; outline: as §1
[5] = system: HEK293; test: Cytotoxicity against human HEK293 cells at 10 uM after 4 days by MTT assay; assay type: cell-based; details: hek293, 96 h
Outline: (§2)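 MTT assay. HEK293 or MDCK cells kept at 37 °C, 5% CO2 in DMEM, seeded at 1500 cells per well. Continuous 4-day exposure to varying drug concentrations in triplicate wells, with a drug-free control. MTT read at end of day 4; IC50 determined.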

[6] = biological target: T1, Cell division protein FtsZ (Staphylococcus aureus) (UniProt P0A031); test: Induction of Staphylococcus aureus FtsZ polymerization at 40 ug/ml measured for 60 mins by microtiter plate-based light scattering assay
T1 sequence (whole entry): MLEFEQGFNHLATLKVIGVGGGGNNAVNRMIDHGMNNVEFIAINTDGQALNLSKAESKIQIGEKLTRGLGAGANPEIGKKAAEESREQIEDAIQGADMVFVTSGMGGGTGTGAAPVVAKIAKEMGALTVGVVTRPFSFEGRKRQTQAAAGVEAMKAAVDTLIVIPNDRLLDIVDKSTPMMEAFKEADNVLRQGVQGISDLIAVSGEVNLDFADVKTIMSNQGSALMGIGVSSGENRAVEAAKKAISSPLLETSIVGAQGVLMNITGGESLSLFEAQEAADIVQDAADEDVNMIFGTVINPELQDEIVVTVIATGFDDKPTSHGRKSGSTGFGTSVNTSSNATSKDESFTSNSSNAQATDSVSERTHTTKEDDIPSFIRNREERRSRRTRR
Outline: (§3)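 Turbidity assay. 10 μM SaFtsZ plus compound (0–40 μg/mL) in 50 mM Tris HCl pH 7.4, 50 mM KCl, 2 mM magnesium acetate, 5 mM CaCl2, pre-equilibrated 10 min at room temperature. Started by adding 1 mM GTP or FtsZ; A340 followed for 60 min at 25 °C. For polymer stability, 1 mM GDP added mid-run.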

[7] = biological target: T1, Cell division protein FtsZ (Staphylococcus aureus); test: Residual Staphylococcus aureus GTPase activity assessed as inorganic phosphate release upon GTP hydrolysis at 40 ug/ml preincubated for 10 mins before substrate addition measured after 2 hrs by malachite green based colorimetric analysis
[8] = biological target: T1, Cell division protein FtsZ (Staphylococcus aureus); test: Induction of Staphylococcus aureus FtsZ polymerization measured for 60 mins by microtiter plate-based light scattering assay; outline: as §3
[9] = biological target: T1, Cell division protein FtsZ (Staphylococcus aureus); test: Induction of Staphylococcus aureus FtsZ polymerization at 40 ug/ml measured for 60 mins by microtiter plate-based light scattering assay in presence of GTP
[10] = system: HEK293; test: Cytotoxicity against human HEK293 cells after 4 days by MTT assay; assay type: cell-based; details: HEK293, 96 h; outline: as §2
[11] = system: MDCK; test: Cytotoxicity against dog MDCK cells after 4 days by MTT assay; assay type: cell-based; details: Canis lupus familiaris, 96 h; outline: as §2

SMILES | MIC90 [1] [µg/mL] | MIC90 [2] [µg/mL] | MIC90 [3] [µg/mL] | MIC90 [4] [µg/mL] | Activity [5] | Activity [6] | residual activity [7] [%] | Activity [8] | Activity [9] | IC50 [10] [nM] | IC50 [11] [nM]
COc1cc2cc(-c3cccc(-c4ccccc4)c3)[n+](C)c(C)c2cc1OC.[I-] | > 64 | > 64 | 32 | 16 | – | – | – | – | – | – | –
COc1cc2cc(-c3cccc(-c4ccc(C(C)(C)C)cc4)c3)nc(CN=C(N)N)c2cc1OC | 16 (≈ 34.1 µM) | 8 (≈ 17.1 µM) | 4 (≈ 8.54 µM) | 4 (≈ 8.54 µM) | Non-toxic | – | – | – | – | – | –
COc1cc2cc(-c3cccc(-c4ccccc4)c3)nc(C)c2cc1OC | > 64 | > 64 | > 64 | > 64 | – | – | – | – | – | – | –
COc1cc(-c2cc3cc(OC)c(OC)c(OC)c3c(C)n2)cc(-c2ccc(-c3ccccc3)cc2)c1OC | > 64 | > 64 | > 64 | > 64 | – | – | – | – | – | – | –
Cc1onc(-c2ccccc2)c1C(=O)N[C@@H]1C(=O)N2[C@@H]1SC(C)(C)[C@@H]2C(=O)O [OXACILLIN] | > 64 | 8 (≈ 19.9 µM) | > 64 | 0.06 (≈ 0.149 µM) | – | – | – | – | – | – | –
COc1cc2cc(-c3cccc(-c4ccccc4)c3)[n+](C)c(N(C)C)c2cc1OC.[I-] | 64 | 64 | 32 | 8 | – | – | – | – | – | – | –
COc1cc2cc(-c3cccc(C(C)(C)C)c3)nc(CN)c2cc1OC | 32 (≈ 91.3 µM) | 32 (≈ 91.3 µM) | 8 (≈ 22.8 µM) | 4 (≈ 11.4 µM) | Non-toxic | – | – | – | – | – | –
CNc1nc(-c2cccc(-c3ccccc3)c2)cc2cc(OC)c(OC)cc12 | > 64 | > 64 | > 64 | > 64 | – | – | – | – | – | – | –
COc1cc2cc(-c3cccc(C(C)(C)C)c3)nc(C)c2cc1OC | > 64 | > 64 | > 64 | > 64 | – | inactive | – | – | – | – | –
COc1cc2cc(-c3cccc(-c4ccccc4)c3)nc(CN=C(N)N)c2cc1OC | 8 (≈ 19.4 µM) | 8 (≈ 19.4 µM) | 2 (≈ 4.85 µM) | 2 (≈ 4.85 µM) | Non-toxic | – | – | – | – | – | –
CN[C@H](CC(C)C)C(=O)N[C@H]1C(=O)N[C@@H](CC(N)=O)C(=O)N[C@H]2C(=O)N[C@H]3C(=O)N[C@H](C(=O)N[C@H](C(=O)O)c4cc(O)cc(O)c4-c4cc3ccc4O)[C@H](O)c3ccc(c(Cl)c3)Oc3cc2cc(c3O[C@@H]2O[C@H](CO)[C@@H](O)[C@H](O)[C@H]2O[C@H]2C[C@](C)(N)[C@H](O)[C@H](C)O2)Oc2ccc(cc2Cl)[C@H]1O [VANCOMYCIN] | > 64 | 1 (≈ 0.69 µM) | 2 (≈ 1.38 µM) | 1 (≈ 0.69 µM) | – | inactive | 99.7 | – | – | – | –
COc1cc2cc(-c3cccc(C(C)(C)C)c3)nc(CCN=C(N)N)c2cc1OC | 16 (≈ 39.4 µM) | 16 (≈ 39.4 µM) | 4 (≈ 9.84 µM) | 4 (≈ 9.84 µM) | Non-toxic | Active | 66.5 | Dose-dependent effect | Active | – | –
COc1cc2cc(-c3cccc(-c4ccccc4)c3)nc(C#N)c2cc1OC | > 64 | > 64 | > 64 | > 64 | – | – | – | – | – | – | –
COc1cc(-c2cc3cc(OC)c(OC)c(OC)c3c(C)[n+]2C)cc(-c2ccc(-c3ccccc3)cc2)c1OC.[I-] | 4 | – | – | 1 | – | – | – | – | – | – | –
COc1cc2cc(-c3cccc(C(C)(C)C)c3)[n+](C)c(C)c2cc1OC.[I-] | 64 | 64 | 16 | 16 | – | – | – | – | – | – | –
COc1cc2cc(-c3cccc(-c4ccccc4)c3)nc(CCN)c2cc1OC | > 64 | 16 (≈ 41.6 µM) | 4 (≈ 10.4 µM) | 4 (≈ 10.4 µM) | – | – | – | – | – | – | –

SMILES | MIC90 [1] [µg/mL] | MIC90 [2] [µg/mL] | MIC90 [3] [µg/mL] | MIC90 [4] [µg/mL] | Activity [5] | Activity [6] | residual activity [7] [%] | Activity [8] | Activity [9] | IC50 [10] [nM] | IC50 [11] [nM]
COc1cc2cc(-c3cccc(-c4ccccc4)c3)nc(C)c2c(OC)c1OC | > 64 | > 64 | > 64 | > 64 | – | – | – | – | – | – | –
COc1cc2cc(-c3cccc(-c4ccccc4)c3)nc(N(C)C)c2cc1OC | > 64 | > 64 | > 64 | > 64 | – | – | – | – | – | – | –
CN(C)[C@@H]1C(O)=C(C(N)=O)C(=O)[C@@]2(O)C(O)=C3C(=O)c4c(O)cccc4[C@@](C)(O)[C@H]3C[C@@H]12 [TETRACYCLINE] | > 64 | 0.5 (≈ 1.13 µM) | 64 (≈ 144 µM) | 0.06 (≈ 0.135 µM) | – | – | – | – | – | – | –
CC[C@H]1OC(=O)[C@H](C)[C@@H](O[C@H]2C[C@@](C)(OC)[C@@H](O)[C@H](C)O2)[C@H](C)[C@@H](O[C@@H]2O[C@H](C)C[C@H](N(C)C)[C@H]2O)[C@](C)(O)C[C@@H](C)C(=O)[C@H](C)[C@@H](O)[C@]1(C)O [ERYTHROMYCIN] | > 64 | 1 (≈ 1.36 µM) | > 64 | 0.1 (≈ 0.136 µM) | – | – | – | – | – | – | –
COc1cc2cc(-c3cccc(-c4ccccc4)c3)[n+](C)cc2cc1OC.[I-] | > 64 | > 64 | 64 | 16 | – | – | – | – | – | – | –
C[n+]1cc2c3c(ccc2c2ccc4cc5c(cc4c21)OCO5)OCO3 [SANGUINARIUM] | 16 | 8 | 2 | 2 | – | – | – | – | – | – | –
COc1cc2cc(-c3cccc(-c4ccccc4)c3)[n+](C)c(C)c2c(OC)c1OC.[I-] | 32 | 32 | 8 | 8 | – | – | – | – | – | – | –
COc1cc2cc(-c3cccc(C(C)(C)C)c3)nc(CCN)c2cc1OC | 16 (≈ 43.9 µM) | 16 (≈ 43.9 µM) | 16 (≈ 43.9 µM) | 16 (≈ 43.9 µM) | – | Active | 59.7 | Dose-dependent effect | Active | 2200 | 2200
COc1ccc2c(c[n+](C)c3c4cc5c(cc4ccc23)OCO5)c1OC [CHELERYTHRINE] | 32 | 32 | 4 | 4 | – | – | – | – | – | – | –
CCC[C@@H]1C[C@@H](C(=O)N[C@@H]([C@H]2O[C@H](SC)[C@H](O)[C@@H](O)[C@H]2O)[C@H](C)Cl)N(C)C1 [CLINDAMYCIN] | > 64 | 2 (≈ 4.71 µM) | > 64 | 0.03 (≈ 0.0706 µM) | – | – | – | – | – | – | –
COc1cc2cnc(-c3cccc(-c4ccccc4)c3)cc2cc1OC | > 64 | > 64 | > 64 | > 64 | – | – | – | – | – | – | –
COc1cc2cc(-c3cccc(-c4ccccc4)c3)nc(N=C(N)N)c2cc1OC | 8 (≈ 20.1 µM) | 8 (≈ 20.1 µM) | 4 (≈ 10 µM) | 8 (≈ 20.1 µM) | – | – | – | – | – | 2200 | 2200
COc1cc2cc(-c3cccc(-c4ccc(-c5ccccc5)cc4)c3)nc(C)c2cc1OC | > 64 | > 64 | > 64 | > 64 | – | – | – | – | – | – | –
COc1ccc2cc3[n+](cc2c1OC)CCc1cc2c(cc1-3)OCO2 [BERBERINE] | > 64 | > 64 | > 64 | > 64 | – | inactive | – | – | – | – | –
COc1cc2cc(-c3cccc(-c4ccc(C(C)(C)C)cc4)c3)nc(C)c2cc1OC | > 64 | > 64 | > 64 | > 64 | – | inactive | – | – | – | – | –
COc1cc2cc(-c3cccc(-c4ccccc4)c3)nc(CN)c2cc1OC | > 64 | > 64 | 16 (≈ 43.2 µM) | 8 (≈ 21.6 µM) | – | – | – | – | – | 3000 | 7000
